STAT3 blocker: STAT3 signaling inhibition. U3A cells, IL-6 STAT3-luciferase reporter, luminescence; host cell line lacks STAT1. inhibition, % at 5.5 µM. hit rate 0.89% among 190,000. AID 862;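 active means inhibition above the mean inhibition across all screened compounds plus 3 SD, cut at about 44% in these data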;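 further: 0% = DMSO only wells and 100% = 100 µM nifuroxazide control wells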
STAT3 activator: activators of IL-6 induced STAT3 signaling | U3A cells, IL-6 STAT3-luciferase reporter, luminescence; 100% = signal with IL-6 EC80 alone | hit rate 0.91% among 190,000 | activation (% of control), % at 5.6 µM;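 active means activation above the screen-wide mean of compound activation plus 3 SD, cut at about 130% in these data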;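 further: 0% = background luminescence of wells with medium and substrate only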
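Material: STAT3-luciferase reporter U3A cells. Controls: IL-6-treated wells, 100% activation. Read-out: % activation versus median of IL-6-stimulated wells. Probe or stimulus: IL-6 stimulus at 33 ng/mL final. Timing: compound 1 h, then IL-6 6 h at 37 °C. Signal: reporter luminescence signal.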
HSP90 refold inh: HSP90 refolding inhibition in rabbit reticulocyte lysate; AID 1789; luciferase refolding luminescence, 3 h; hit rate 0.91% among 290,000; inhibition, % at 5.6 µM;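 active means inhibition above the screen-wide mean plus 3 SD, computed separately per campaign, cut at about 16% in these data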;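 further: 0% = DMSO wells and 100% = 60 µM geldanamycin wells; inhibitors lower the luminescence because luciferase stays unfolded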
STAT1 inh: inhibitors of IFN-gamma induced STAT1 signaling; hit rate 0.35% among 200,000; inhibition, % at 5.5 µM; NIH 3T3 STAT1-luciferase reporter, luminescence; AID 920;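 active means inhibition above a set limit, the mean inhibition across all tested compounds plus 3 SD, cut at about 34% in these data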;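 further: 0% = IFN-gamma with DMSO and 100% = IFN-gamma with 300 µM nifuroxazide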
HSP90 confirm: confirmation of HSP90 inhibitors; hit rate 64% among 2,300; rabbit reticulocyte lysate, luciferase refolding luminescence, 3 h; AID 1846; inhibition, % at 5.9 µM; shares compounds with HSP90 refold inh; in the data active means inhibition above about 18%;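 further: 0% = vehicle wells and 100% = reference inhibitor wells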
FLuc counter: firefly luciferase inhibition, HSP90 counter-screen; shares compounds with HSP90 refold inh; purified native firefly luciferase, luminescence; inhibition, % at 5.9 µM; hit rate 48% among 2,300; AID 1847;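 active means inhibition above the mean inhibition of all tested sample wells plus 3 SD, cut at about 10% in these data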;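 further: 0% = DMSO with luciferase and 100% = wells lacking luciferase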
Target sequence (P08659 whole entry, looked up): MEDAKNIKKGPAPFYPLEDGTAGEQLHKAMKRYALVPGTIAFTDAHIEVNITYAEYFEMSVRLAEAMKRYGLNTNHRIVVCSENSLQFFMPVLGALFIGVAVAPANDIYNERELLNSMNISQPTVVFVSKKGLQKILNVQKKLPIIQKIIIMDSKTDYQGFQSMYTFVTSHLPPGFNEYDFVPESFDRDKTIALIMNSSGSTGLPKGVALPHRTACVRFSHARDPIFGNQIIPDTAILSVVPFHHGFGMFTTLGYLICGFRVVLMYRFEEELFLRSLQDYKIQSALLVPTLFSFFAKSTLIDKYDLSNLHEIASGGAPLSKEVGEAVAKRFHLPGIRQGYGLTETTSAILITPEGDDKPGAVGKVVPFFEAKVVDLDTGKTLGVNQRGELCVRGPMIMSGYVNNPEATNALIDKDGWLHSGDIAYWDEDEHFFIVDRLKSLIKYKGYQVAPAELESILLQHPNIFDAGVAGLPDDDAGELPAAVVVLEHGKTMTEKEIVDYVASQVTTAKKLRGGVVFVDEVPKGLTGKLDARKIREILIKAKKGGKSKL
An asterisk follows results filed as active; . = not tested or not shown. The list is not random: actives were taken first. Their share in the collection is about 2%.

SMILES	STAT3 blocker	STAT3 activator	HSP90 refold inh	STAT1 inh	HSP90 confirm	FLuc counter
Cc1cc(-c2nc(-c3ccncc3)no2)ccc1[N+](=O)[O-]	.	.	-1	.	.	.
COc1ccc(/C(C)=N/NC(=O)Cn2nc([N+](=O)[O-])cc2C)cc1	.	.	30*	.	-1	-7
Cc1onc(-c2ccccc2Cl)c1C(=O)N1CCN(C(=O)c2ccco2)CC1	-3	107	27*	-3	-6	-13
COCCNC(=O)c1cccc(OC2CCN(Cc3ccccc3C)CC2)c1	.	.	5	.	.	.
c1ccc(-c2nnc(-c3ccccn3)nc2NC2CCCCC2)cc1	7	95	22*	-3	16*	-12
COc1cc(N/N=C/c2ccccc2O)ncn1	19	83	4	-9	.	.
Cc1ccc(C)c(S(=O)(=O)Nc2ccc(O)c(Sc3ncn[nH]3)c2)c1	.	.	1	.	.	.
COCCNC(=O)C1(S(=O)(=O)c2ccccc2)CC=CC1	.	.	-6	.	.	.
O=C(NCCc1ccccc1)c1ccc2c(c1)OCCO2	.	.	85*	.	97*	89*
C=CCn1c2ccccc2c(=O)c2cc(C#CC3(O)CCCCC3)ccc21	.	.	19*	.	27*	5
C=CCc1cccc(C=Nc2cc(Br)ccc2O)c1O	4	97	44*	30	80*	-8
COCCCN=C1NN=C(c2cc(C)n(-c3ccccc3F)c2C)CS1	52*	58	18*	45*	70*	64*
CC(C)c1ccc(NC(=O)[C@@H]2CCC(=O)N2C2OC(=O)c3ccccc32)cc1 (some centres not stated)	.	.	-1	.	.	.
CCCc1cc(=O)oc2cc(OCc3ccc(C(=O)O)o3)ccc12	.	.	23*	.	18*	-24
O=C(/C=C/c1cccs1)c1ccc(N2CCOCC2)cc1	21	85	31*	-21	58*	69*
CC(C)OP(=O)(c1ccc(N(C)C)cc1)C(O)c1ccc(N(C)C)cc1 (configuration not stated)	.	.	30*	.	-5	-7
O=C(O)c1cc(N/N=C/C(Cl)=C/c2ccccc2)ccc1Cl	51*	62	48*	59*	89*	80*
Cc1cccc(OCC(=O)Nc2nnc(-c3ccco3)s2)c1	9	94	-4	-5	.	.
CCCOC(=O)Nc1ccc(N2CCCCC2)cc1	30	75	21*	-49	34*	21*
CCOC(=O)c1cnn(C)c1NC(=O)c1ccc([N+](=O)[O-])cc1	.	.	1	.	.	.
CC(=O)c1cc2c(cc1NC(=O)CN1Cc3ccccc3C1=O)OCO2	.	.	1	.	.	.
C=CCN=C1NN=C(c2ccc3c(c2)OCCO3)CS1	89*	25	47*	64*	83*	79*
Cc1noc(C)c1CSc1nc2ccccc2[nH]1	25	81	1	6	.	.
COc1ccc(C(=O)NCc2ncccc2C)cc1OC1CCN(C(C)=O)CC1	.	.	5	.	.	.
C[n+]1ccccc1/C=C1\Sc2ccccc2N1CCO	.	.	18*	.	0	-2
SMILES	STAT3 blocker	STAT3 activator	HSP90 refold inh	STAT1 inh	HSP90 confirm	FLuc counter
COc1cccc(NC(=O)C(=O)N/N=C(\C)CC(=O)Nc2ccc(NC(C)=O)cc2)c1	.	.	0	.	.	.
Cc1ccc(N(CN2C(=O)C3C4CCC(C4)C3C2=O)C(=O)c2ccco2)cc1 (configuration not stated)	.	.	1	.	.	.
CC(=O)c1sc(Nc2nc3ccc(F)cc3s2)nc1C	-2	106	2	-39	.	.
CCN(CC)CCCNC(=O)c1cc2c(-c3cccc(OC)c3)nn(C)c2s1	.	.	3	.	.	.
COCCN(C(=O)CCC(=O)Nc1ccccn1)C(C(=O)NC(C)C)c1ccc(Cl)cc1 (configuration not stated)	.	.	84*	.	1	-4
NC(CSCc1cccc(Br)c1)C(=O)O (configuration not stated)	8	96	4	-1	.	.
CCCc1nc(SC)[nH]c(=O)c1C	.	.	-1	.	.	.
COCCn1c(C)cc(C2=NNC(=Nc3ccccc3F)SC2)c1C	94*	22	77*	73*	62*	55*
CC(CC(=O)N1CCc2ccccc21)c1ccccc1 (configuration not stated)	10	92	-2	-8	.	.
O=C(C1CCN(c2ncnc3c2nc2n3CCCCC2)CC1)N1CCCCC1	.	.	2	.	.	.
Cc1nn(-c2ccc(C(=O)O)cc2)c(N)c1-c1ccccc1	-9	109	21*	-66	48*	-1
O=C(COC(=O)c1cccnc1Cl)NCC1CCCO1 (configuration not stated)	-2	101	-4	14	.	.
CC(=O)Nc1ccc2ccccc2c1	1	106	2	1	.	.
COCCN(Cc1nc(-c2ccc(-c3ccccc3)cc2)oc1C)C(C)C	.	.	85*	.	89*	21*
CCOC(=O)C1CCCN(Cc2nc(C3CC3)no2)C1 (configuration not stated)	.	.	-1	.	.	.
O=C(/C=C/c1ccccc1)c1ccc2c(c1)OCCCCO2	-10	112	33*	-44	33*	29*
CCOc1ccc(Nc2nc(N)c3ccccc3n2)cc1	.	.	60*	.	74*	61*
O=C(CCc1ccccc1)NC(=S)Nc1cccc(C(=O)O)c1	.	.	33*	.	41*	23*
O=[N+]([O-])c1cccc(C2=NC(c3ccccc3)CO2)c1 (configuration not stated)	-7	103	-3	-18	.	.
Cc1c(C(=O)O)cccc1-c1ccc(/C=N/n2cnnc2)o1	.	.	18*	.	20*	8
COC(=O)c1ccc(N=NNc2ccccc2)cc1	-2	100	28*	-52	47*	-12
c1ccc(-c2nc(-c3ccccn3)no2)cc1	98*	20	46*	62*	80*	70*
COC(=O)c1ccc(COc2ccc(NC(C)=O)cc2)o1	.	.	0	.	.	.
Cc1cc(C(=O)CSc2nnc(-c3ccccc3)n2Cc2ccc3c(c2)OCO3)c(C)n1C	-1	103	4	-5	.	.
CC1CCc2nc(NC(=O)CSc3nc4ccccc4o3)sc2C1 (configuration not stated)	14	89	46*	-27	51*	49*
SMILES	STAT3 blocker	STAT3 activator	HSP90 refold inh	STAT1 inh	HSP90 confirm	FLuc counter
CC(=O)c1cccc(-n2nnnc2SCC(=O)Nc2cc(C)on2)c1	.	.	-2	.	.	.
Cc1c(NC(=O)c2ccc(S(=O)(=O)N3CCOCC3)cc2)c(=O)n(-c2ccccc2)n1C	.	.	-3	.	.	.
COc1ccccc1N(/N=C1\Sc2ccccc2C1=O)C(C)=O	.	.	71*	.	76*	34*
COc1cccc(-c2nn(C)c3sc(C(=O)NCc4ccco4)cc23)c1	14	92	0	7	.	.
COc1ccc(N(CC(=O)NCc2ccc(F)cc2)C(=O)Cn2nnc(-c3ccc(C)o3)n2)cc1OC	.	.	49*	.	0	-3
CN(C)c1nc(C(=O)O)nc(N2CCOCC2)n1	.	.	0	.	.	.
CCCNC(=O)Nc1nc2ccccc2s1	.	.	21*	.	-2	-22
O=C(NCc1ccccc1)c1c(Cl)nc(Cl)c(Cl)c1Cl	.	.	-4	.	.	.

Screens (PubChem BioAssay)
